The results in this text go back to ChEMBL document CHEMBL4477274, “Discovery of Novel Dot1L Inhibitors through a Structure-Based Fragmentation Approach” (ACS Med Chem Lett, 2016).

Usually bioavailability stands for the share of a dose that reaches the circulation, judged against a reference dose that is usually intravenous. Low readings indicate poor availability, high ones good availability. A word on the Vd: it is the apparent volume that relates the amount in the body to the concentration in plasma or blood. Low values mean confinement near the circulation, high ones extensive tissue distribution. The term pIC50 denotes the IC50 on a negative log10 scale, so that one unit is a factor of ten. By AUC(0-inf) is commonly meant the area under the concentration-time curve extrapolated to infinity. As a reminder, the half-life is the time needed for the level to fall by half in the phase considered. Read a low half-life as rapid decline. The term clearance denotes the volume of plasma or blood freed of the substance per unit of time. As a reminder, the pKi is the negative decadic logarithm of the Ki, by convention in mol/L. For orientation: Cmax means the maximum level reached in the sampled fluid or tissue. As a reminder, the Tmax is the time at which the peak concentration occurs.

pIC50, pKi: −log10 of the molar value.

Series [1] in a line: Oral bioavailability in Sprague-Dawley rat at 15 mg/kg administered via gastric intubation measured up to 48 hrs by LC-MS/MS analysis. The class given is ADME, organism-based. The note with it: in vivo. The method, boiled down:
(§1)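 Oral dosing was given to male Sprague Dawley rats as a suspension at 15 mg/kg. Total blood concentrations were sampled over time to give Cmax, Tmax and AUC0-inf. Oral bioavailability was calculated at this dose.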

Series [2] can be described thus: Volume of distribution in Sprague-Dawley rat at 1 mg/kg, iv administered as bolus dose measured up to 48 hrs by LC-MS/MS analysis. Type of series: ADME, organism-based. The note with it: in vivo. The method, boiled down:
(§2)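 Male Sprague Dawley rats received a single intravenous bolus at 1 mg/kg. Total blood concentrations were followed over time. Clearance, volume of distribution, half-life and AUC0-inf were derived from the blood profile.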

The subject of another series is MV4-11. Description: Antiproliferative activity against human MV4-11 cells harboring MLL-AF4 treated for 6 hrs measured after 8 days by Celltiter-Glo reagent based assay. The class given is functional, cell-based. In general terms: In ATP-based viability assays light output follows the ATP content of the culture.
Series [3] is described as follows: AUC (0 to infinity) in Sprague-Dawley rat at 15 mg/kg, po administered via gastric intubation by LC-MS/MS analysis. Further details: dose 15 mg/kg, route oral, time infinity. Type of series: ADME, organism-based. The note with it: in vivo. In outline:
as §1

Series [4] is described as follows: AUC (0 to infinity) in Sprague-Dawley rat at 1 mg/kg, iv administered as bolus dose by LC-MS/MS analysis. Type of series: ADME, organism-based. Also noted: dose 1 mg/kg, route intravenous, time infinity. The note with it: in vivo. The method, boiled down:
as §2

A short description of series [5]: Half life in Sprague-Dawley rat at 1 mg/kg, iv administered as bolus dose by LC-MS/MS analysis. Type of series: ADME, organism-based. The note with it: in vivo. In outline:
as §2

Series [6] in a line: Clearance in Sprague-Dawley rat at 1 mg/kg, iv administered as bolus dose measured up to 48 hrs by LC-MS/MS analysis. Type of series: ADME, organism-based. The note with it: in vivo. In outline: as §2
The target in series [7] is T1, Histone-lysine N-methyltransferase, H3 lysine-79 specific (Homo sapiens, UniProt Q8TEK3). Description: Inhibition of DOT1L (2 to 416 residues) (unknown origin) using biotinylated nucleosomes as substrate preincubated for 30 mins followed by substrate addition in presence of [3H-Me]SAM by scintillation proximity assay.
The target of series [8] is T1, Histone-lysine N-methyltransferase, H3 lysine-79 specific. The experiment in a line: Inhibition of DOT1L in human MOLM13 cells assessed as suppression of HoxA9 gene after 72 hrs by luciferase reporter gene assay. Type of series: cell-based. On the technique in general: A reporter such as luciferase makes a cellular process visible.
Series [9] can be described thus: Permeability of compound by HDM-PAMPA assay. The class given is ADME. A general note: In PAMPA a lipid-coated filter parts donor from acceptor wells.
Series [10] is described as follows: Cmax in Sprague-Dawley rat at 15 mg/kg, po administered via gastric intubation measured up to 48 hrs by LC-MS/MS analysis. Type of series: ADME, organism-based. Further details: dose 15 mg/kg, route oral. The note with it: in vivo. In outline:
as §1

The nature of series [11]: Drug level in Sprague-Dawley rat blood at 15 mg/kg, po administered via gastric intubation up to 24 hrs by LC-MS/MS analysis. The class given is ADME, organism-based. The note with it: in vivo. In outline:
as §1

The target in series [12] is T1, Histone-lysine N-methyltransferase, H3 lysine-79 specific. The experiment in a line: Inhibition of DOT1L in human HeLa cells assessed as reduction in H3K79me2 level after 72 hrs by ELISA. Type of series: cell-based.
A short description of series [13]: Tmax in Sprague-Dawley rat at 15 mg/kg, po administered via gastric intubation by LC-MS/MS analysis. The class given is ADME, organism-based. The note with it: in vivo. In outline: as §1

T1 sequence (Q8TEK3 whole entry, the tested form may be a part): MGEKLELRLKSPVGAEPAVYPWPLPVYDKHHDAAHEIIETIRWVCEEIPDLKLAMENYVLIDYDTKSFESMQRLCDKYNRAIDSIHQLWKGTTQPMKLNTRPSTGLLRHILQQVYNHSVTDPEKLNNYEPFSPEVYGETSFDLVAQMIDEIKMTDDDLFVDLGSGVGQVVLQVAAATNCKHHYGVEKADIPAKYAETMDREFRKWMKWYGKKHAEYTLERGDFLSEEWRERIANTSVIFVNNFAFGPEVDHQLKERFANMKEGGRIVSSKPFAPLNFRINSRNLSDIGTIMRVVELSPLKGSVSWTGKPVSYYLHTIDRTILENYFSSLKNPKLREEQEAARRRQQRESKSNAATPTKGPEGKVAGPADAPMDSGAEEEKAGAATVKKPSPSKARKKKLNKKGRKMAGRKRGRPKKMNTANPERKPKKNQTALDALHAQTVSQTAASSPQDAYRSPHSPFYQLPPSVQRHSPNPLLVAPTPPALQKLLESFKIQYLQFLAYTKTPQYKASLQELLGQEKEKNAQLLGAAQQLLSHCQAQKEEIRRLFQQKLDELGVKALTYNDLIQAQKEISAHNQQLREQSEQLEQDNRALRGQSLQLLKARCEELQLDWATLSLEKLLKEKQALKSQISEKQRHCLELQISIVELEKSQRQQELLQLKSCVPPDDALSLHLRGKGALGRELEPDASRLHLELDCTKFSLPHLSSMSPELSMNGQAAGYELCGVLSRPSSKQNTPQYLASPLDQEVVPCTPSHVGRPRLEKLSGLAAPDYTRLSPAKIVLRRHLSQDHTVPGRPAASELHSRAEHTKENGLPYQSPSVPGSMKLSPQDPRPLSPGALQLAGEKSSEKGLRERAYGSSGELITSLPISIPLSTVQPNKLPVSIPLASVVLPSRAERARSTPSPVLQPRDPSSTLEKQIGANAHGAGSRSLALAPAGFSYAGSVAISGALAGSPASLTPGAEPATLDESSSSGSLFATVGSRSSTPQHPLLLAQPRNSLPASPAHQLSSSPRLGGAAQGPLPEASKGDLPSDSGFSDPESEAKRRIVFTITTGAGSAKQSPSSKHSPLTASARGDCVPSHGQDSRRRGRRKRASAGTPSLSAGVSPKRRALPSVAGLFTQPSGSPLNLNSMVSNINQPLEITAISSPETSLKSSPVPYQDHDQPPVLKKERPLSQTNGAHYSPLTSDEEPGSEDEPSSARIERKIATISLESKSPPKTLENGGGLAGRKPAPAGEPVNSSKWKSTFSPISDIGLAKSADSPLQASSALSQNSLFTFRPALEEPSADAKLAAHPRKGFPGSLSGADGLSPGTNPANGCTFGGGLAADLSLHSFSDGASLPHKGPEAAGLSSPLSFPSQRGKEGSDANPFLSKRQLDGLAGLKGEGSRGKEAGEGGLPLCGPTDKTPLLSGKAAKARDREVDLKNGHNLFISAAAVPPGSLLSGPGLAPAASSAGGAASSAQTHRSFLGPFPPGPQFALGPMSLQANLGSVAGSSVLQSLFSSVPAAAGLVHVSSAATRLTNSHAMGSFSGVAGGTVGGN

`CNc1ccnc(Nc2ccc3sc(Cl)c(-c4cc(-c5c(C)ncn(C)c5=O)cnc4Cl)c3c2)n1` came in with a bioavailability in [1] of 40%. In series [2], this compound gave a Vd of 10 L/kg. For the same compound, the pIC50 in the series with MV4-11 is 7.07; in [7] it was 8.85; in series [8], 6.42; in [12] it was 7.64. Besides, the AUC(0-inf) in series [3] was found to be 2.37 µM·h; in [4] it was 0.396 µM·h. The compound also had a half-life in series [5] of 1.7 h. This compound also came in with a clearance in series [6] of 84 mL/min/kg. Moreover, the pKi in series [7] is 9.44. Also, the permeability entry in series [9] was “Permeable”. Besides, the concentration in series [10] peaked (Cmax) at 225 nM. Moreover, the Drug uptake entry in series [11] is “Active”. Besides, in series [13], the Tmax is 3.5 h.
As to `Cc1cc2ccc(NC3=NC(=O)CN3)cc2n1-c1cccnc1Cl`, the pIC50 in series [7] was 5.39.
Still for that read-out and setting: with `Cc1cc2ccc(Nc3nc(=O)cc[nH]3)cc2n1-c1cccnc1Cl` the figure was 5.96; with `CNc1ccnc(Nc2ccc3cc(C)n(-c4cc(-c5c(C)ccn(C)c5=O)cnc4Cl)c3c2)n1`, 8.00.
Turning to `Cc1cc2ccc(Nc3cccnn3)cc2n1-c1cccnc1Cl`, the pIC50 in series [7] was 4.55.
On the same count and under the same terms, in the case of `CNc1ccnc(Nc2ccc3cc(C)n(-c4cccnc4Cl)c3c2)n1` it was 6.55; in that of `Cc1cc2ccc(Nc3nccc(N)n3)cc2n1-c1cccnc1Cl`, 5.37; in that of `CNc1ccnc(Nc2ccc3cc(C)n(-c4ccccc4Oc4ccccc4)c3c2)n1`, 6.82.
Still for that read-out and setting: with `O=C(Cn1nnc(COc2ccccc2Cl)n1)NNC(=O)Nc1ccc(Cl)cc1` the figure was 4.85.
As for `O=C(Cn1nnnc1-c1ccccc1Cl)NNC(=O)Nc1ccc2ccn(-c3ccccc3Cl)c2c1`, the pIC50 in [7] is 7.70. The permeability result in series [9] is given as “Impermeable”.
`O=C(Cn1nnnc1COc1ccccc1Cl)NNC(=O)Nc1ccc(Cl)cc1`: the pIC50 in series [7] is 5.36.
Take `CNc1ccnc(Nc2ccc3cc(C)n(-c4ccccc4Oc4cnc5c(c4)ncn5C)c3c2)n1`: the pIC50 with MV4-11 was 6.89; in [7], 9.40; in series [8], 6.47; in series [12] it was 7.80. For the same compound, the pKi in [7] was 10.10.
With `CCNC(=O)Nc1ccc2ccn(-c3ccccc3Cl)c2c1`, the pIC50 in [7] is 4.40.
